Results: ChEMBL document CHEMBL4152245, “Design, synthesis and biological evaluation of benzo[cd]indol-2(1H)-ones derivatives as BRD4 inhibitors” (Eur J Med Chem, 2018)
Calls of active or inactive are those of the source. The calls are words filed in the database; no cut-off is given here.

Experiments:
[1] = biological target: T1, Bromodomain-containing protein 4 (Homo sapiens, UniProt O60885); assay: (§1) Inhibition of His-tagged BRD4 bromodomain-1 (unknown origin) expressed in Escherichia coli BL21(DE3) using SGRGK(Ac)-GG-K(Ac)-GLG-K(Ac)-GGA-K(Ac)-RHRKVGG-K-Biotin as substrate preincubated for 15 mins followed by substrate addition measured after 10 mins by Alphascreen assay
Method in brief: (§2)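 His-tagged BRD4_BD1 purified by Ni-NTA, anion exchange and gel filtration, tag retained. Assay buffer: 20 mM HEPES pH 7.4, 0.1% BSA, 0.01% Triton X-100, 1 mM DTT. Protein preincubated with compound 15 min at room temperature, biotinylated tetra-acetyl peptide added for 10 min, then streptavidin donor and nickel chelate acceptor beads for 60 min. Compounds screened at 20 and 5 µM; IC50 from three independent experiments.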

[2] = biological target: T1, Bromodomain-containing protein 4; assay: as §1, with “BL21(DE3) at 20 uM” for “BL21(DE3)”, “assay relative to control” for “assay”; method in brief: as §2
[3] = biological target: T1, Bromodomain-containing protein 4; assay: as §1, with “BL21(DE3) at 5 uM” for “BL21(DE3)”, “assay relative to control” for “assay”; method in brief: as §2
[4] = biological target: T1, Bromodomain-containing protein 4; assay: as §1, with “BL21(DE3) at 100 uM” for “BL21(DE3)”, “assay relative to control” for “assay”

| SMILES | IC50 [1] [µM] | inhibition [2] | inhibition [3] | inhibition [4] [%] |
| --- | --- | --- | --- | --- |
| CCN1C(=O)c2cccc3c(S(=O)(=O)N4CCCCC4)ccc1c23 | 47.3 | 99% | 58% | > 90 |
| CCN1C(=O)c2cccc3c(S(=O)(=O)N4CCC[C@H]4CO)ccc1c23 |  | 22.4% | 11% |  |
| CCN1C(=O)c2cccc3c(S(=O)(=O)N4CCC[C@@H](NC(=O)OC(C)(C)C)C4)ccc1c23 |  | 20% | 9% |  |
| CCN1C(=O)c2cccc3c(S(=O)(=O)N4CC[C@@H](O)C4)ccc1c23 | 27.5 | 67% | 21% | > 90 |
| O=C1c2cccc3c(S(=O)(=O)N4CCCC4)ccc(c23)N1CCO | 69.2 | 8% | inactive | > 90 |
| CCN1C(=O)c2cccc3c(S(=O)(=O)N4CCC[C@@H](O)C4)ccc1c23 | 32.2 | 27% | 9% | > 90 |
| CCN1C(=O)c2cccc3c(S(=O)(=O)Nc4ccccc4OC)ccc1c23 |  | 82% | 33% |  |
| CCN1C(=O)c2cccc3c(S(=O)(=O)N4CC[C@H](NC(=O)OC(C)(C)C)C4)ccc1c23 | 50.7 | 88% | 37% | > 90 |
| CCN1C(=O)c2cccc3c(S(=O)(=O)NCCC(=O)OC)ccc1c23 |  | 66% | 29% |  |
| CCN1C(=O)c2cccc3c(S(=O)(=O)NCCCO)ccc1c23 |  | inactive | inactive |  |
| CCN1C(=O)c2cccc3c(S(=O)(=O)N4CCC(NC(=O)OC(C)(C)C)CC4)ccc1c23 |  | 45% | 18% |  |
| CCN1C(=O)c2cccc3c(S(=O)(=O)N4CCC[C@@H]4C(=O)Nc4ccccc4O)ccc1c23 |  | inactive | inactive |  |
| CCN1C(=O)c2cccc3c(S(=O)(=O)N4CCC[C@@H]4C(=O)Nc4ccc(C)cc4)ccc1c23 |  | 51% | 8% |  |
| CCN1C(=O)c2cccc3c(S(=O)(=O)N4CCC[C@@H]4C(=O)Nc4ccccc4C)ccc1c23 |  | 39% | inactive |  |
| CN1C(=O)c2cccc3c(S(=O)(=O)N4CCCC4)ccc1c23 |  | 25% | 5% |  |
| CC(=O)N1C(=O)c2cccc3c(S(=O)(=O)N4CCCC4)ccc1c23 | 12.7 | 9% | 7% | > 90 |
| CCN1C(=O)c2cccc3c(S(=O)(=O)N4CC[C@@H](OC)C4)ccc1c23 | 13.3 | 8% | 17% | > 90 |
| CCN1C(=O)c2cccc3c(S(=O)(=O)N4CCOCC4)ccc1c23 |  | 97% | 55% |  |
| CCN1C(=O)c2cccc3c(S(=O)(=O)N(CC)CC)ccc1c23 | 42.2 | 82% | 29% | > 90 |
| CCN1C(=O)c2cccc3c(S(=O)(=O)N4CCC(N)CC4)ccc1c23 |  | 16% | inactive |  |
| CCN1C(=O)c2cccc3c(S(=O)(=O)N4CC[C@H](N)C4)ccc1c23 |  | inactive | inactive |  |
| CCN1C(=O)c2cccc3c(S(=O)(=O)N[C@H](C(=O)O)C(C)C)ccc1c23 |  | inactive | inactive |  |
| CCCN1C(=O)c2cccc3c(S(=O)(=O)N4CCCC4)ccc1c23 | 11 | 15% | inactive | > 90 |
| CCN1C(=O)c2cccc3c(S(=O)(=O)N4CCC[C@@H]4C(=O)Nc4ccc(Cl)cc4)ccc1c23 |  | 89% | 42% |  |

| SMILES | IC50 [1] [µM] | inhibition [2] | inhibition [3] | inhibition [4] [%] |
| --- | --- | --- | --- | --- |
| CCN1C(=O)c2cccc3c(S(=O)(=O)N4CC[C@H](OC)C4)ccc1c23 |  | 80% | 28% |  |
| O=C(c1ccccc1)c1ccc(NS(=O)(=O)c2cccc(Br)c2)cc1 |  |  |  | > 90 |
| CCN1C(=O)c2cccc3c(S(=O)(=O)N4CCC[C@@H]4C(=O)OC)ccc1c23 |  | 61% | 27% |  |
| CCN1C(=O)c2cccc3c(S(=O)(=O)N4CCC[C@@H]4C(=O)Nc4ccc(O)cc4)ccc1c23 |  | 63% | 18% |  |
| CCN1C(=O)c2cccc3c(S(=O)(=O)N4CC[C@H](O)C4)ccc1c23 |  | 88% | 35% |  |
| CCN1C(=O)c2cccc3c(S(=O)(=O)N4CCC[C@@H](N)C4)ccc1c23 |  | inactive | inactive |  |
| CCN1C(=O)c2cccc3c(S(=O)(=O)NCCC(=O)O)ccc1c23 |  | 60% | 41% |  |
| CCN1C(=O)c2cccc3c(S(=O)(=O)N[C@@H](Cc4ccccc4)C(=O)OC)ccc1c23 |  | 71% | 37% |  |
| CCN1C(=O)c2cccc3c(S(=O)(=O)N4CCC[C@@H]4CO)ccc1c23 |  | 4% | 9% |  |
| CCN1C(=O)c2cccc3c(S(=O)(=O)N4CCC(CNC(=O)OC(C)(C)C)CC4)ccc1c23 |  | 18% | inactive |  |
| CCN1C(=O)c2cccc3c(S(=O)(=O)N4CCC(CN)CC4)ccc1c23 |  | 74% | 23% |  |
| CCN1C(=O)c2cccc3c(S(=O)(=O)N4CCC[C@H](N)C4)ccc1c23 |  | inactive | inactive |  |
| CCN1C(=O)c2cccc3c(S(=O)(=O)N4CCC[C@H](O)C4)ccc1c23 |  | 14% | inactive |  |
| CCN1C(=O)c2cccc3c(S(=O)(=O)N4CCC[C@@H]4C(=O)NO)ccc1c23 |  | 50% | 7% |  |
| CCN1C(=O)c2cccc3c(S(=O)(=O)N4CC[C@@H](NC(=O)OC(C)(C)C)C4)ccc1c23 | 13.3 | 95% | 57% | > 90 |
| CCN1C(=O)c2cccc3c(S(=O)(=O)N4CCC[C@H](NC(=O)OC(C)(C)C)C4)ccc1c23 |  | 20% | 7% |  |
| CN(C)C(=O)CN1C(=O)c2cccc3c(S(=O)(=O)N4CCCC4)ccc1c23 | 18.7 | inactive | inactive | > 90 |
| CCN1C(=O)c2cccc3c(S(=O)(=O)N4CC[C@@H](N)C4)ccc1c23 |  | inactive | 3% |  |
| CCN1C(=O)c2cccc3c(S(=O)(=O)NCC(=O)O)ccc1c23 |  | 53% | inactive |  |
| CCOC(=O)CNS(=O)(=O)c1ccc2c3c(cccc13)C(=O)N2CC |  | 12% | inactive |  |
| O=C(O)CN1C(=O)c2cccc3c(S(=O)(=O)N4CCCC4)ccc1c23 | 23.1 | 4% | inactive | > 90 |
| CCN1C(=O)c2cccc3c(S(=O)(=O)N[C@@H](Cc4ccccc4)C(=O)O)ccc1c23 |  | inactive | 4% |  |
| CCN1C(=O)c2cccc3c(S(=O)(=O)N[C@H](C(=O)OC)C(C)C)ccc1c23 |  | 89% | 21% |  |
